From ChEMBL document CHEMBL4130355, “Development of a series of novel 4-anlinoquinazoline derivatives possessing quinazoline skeleton: Design, synthesis, EGFR kinase inhibitory efficacy, and evaluation of anticancer activities in vitro” (Eur J Med Chem, 2017)
Active and inactive are the calls of the source. The calls are words filed in the database; no cut-off is given here.

Experiments:
[1] = tested on: HepG2; experiment: Antiproliferative activity against human HepG2 cells at 100 uM after 72 hrs by MTT assay realtive to control; assay type: functional
Outline: (§1)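 MTT assay in triplicate wells. Cells (2 × 10^3/well) were attached 24 h, then treated at 0.1, 1, 10, 50 or 100 µM for 24, 48 or 72 h. MTT added for 4 h, SDS solubilisation, absorbance at 570/650 nm. Inhibition = 1 − (OD treated − blank)/(OD control − blank). Reported as mean ± SD of three independent experiments.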

[2] = tested on: HepG2; experiment: Antiproliferative activity against human HepG2 cells at 1 uM after 48 hrs by MTT assay realtive to control; assay type: functional; outline: as §1
[3] = tested on: HepG2; experiment: Antiproliferative activity against human HepG2 cells at 100 uM after 24 hrs by MTT assay realtive to control; assay type: functional; outline: as §1
[4] = tested on: HepG2; experiment: Antiproliferative activity against human HepG2 cells after 72 hrs by MTT assay; assay type: functional, cell-based; details: HepG2, 72 h
[5] = target: T1, Epidermal growth factor receptor (Homo sapiens, UniProt P00533); details: HEK293, at 1 pM
T1 sequence (P00533 whole entry): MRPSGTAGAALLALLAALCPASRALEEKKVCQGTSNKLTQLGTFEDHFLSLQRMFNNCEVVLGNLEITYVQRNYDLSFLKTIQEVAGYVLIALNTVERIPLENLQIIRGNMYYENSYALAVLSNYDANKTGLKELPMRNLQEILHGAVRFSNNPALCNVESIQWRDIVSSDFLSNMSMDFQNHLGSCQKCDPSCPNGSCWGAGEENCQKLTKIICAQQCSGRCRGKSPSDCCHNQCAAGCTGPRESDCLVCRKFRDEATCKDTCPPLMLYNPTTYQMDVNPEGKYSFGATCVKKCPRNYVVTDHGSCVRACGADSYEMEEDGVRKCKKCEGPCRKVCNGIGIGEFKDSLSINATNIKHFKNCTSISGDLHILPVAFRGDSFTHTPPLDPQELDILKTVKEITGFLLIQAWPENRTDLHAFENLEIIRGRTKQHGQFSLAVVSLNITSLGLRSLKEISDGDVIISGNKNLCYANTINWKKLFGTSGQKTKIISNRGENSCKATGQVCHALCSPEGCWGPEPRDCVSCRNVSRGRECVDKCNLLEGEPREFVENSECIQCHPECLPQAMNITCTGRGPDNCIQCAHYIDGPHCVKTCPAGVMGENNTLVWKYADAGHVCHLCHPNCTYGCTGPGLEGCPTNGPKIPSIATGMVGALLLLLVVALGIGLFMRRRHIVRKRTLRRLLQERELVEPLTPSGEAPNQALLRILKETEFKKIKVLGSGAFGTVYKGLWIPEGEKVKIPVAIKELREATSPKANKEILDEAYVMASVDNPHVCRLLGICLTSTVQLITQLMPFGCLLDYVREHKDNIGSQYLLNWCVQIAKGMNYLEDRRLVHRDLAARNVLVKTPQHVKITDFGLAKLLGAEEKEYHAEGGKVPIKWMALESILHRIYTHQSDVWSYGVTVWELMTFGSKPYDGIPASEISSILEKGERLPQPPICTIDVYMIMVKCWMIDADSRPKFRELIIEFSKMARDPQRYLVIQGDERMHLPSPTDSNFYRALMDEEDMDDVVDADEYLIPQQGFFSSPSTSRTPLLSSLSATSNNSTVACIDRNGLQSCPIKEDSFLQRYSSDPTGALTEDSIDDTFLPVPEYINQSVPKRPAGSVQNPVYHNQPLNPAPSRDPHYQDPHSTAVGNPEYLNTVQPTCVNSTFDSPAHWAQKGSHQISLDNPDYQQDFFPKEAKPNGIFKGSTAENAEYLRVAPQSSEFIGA

[6] = tested on: HepG2; experiment: Induction of apoptosis in human HepG2 cells assessed as viable cells at 2.5 uM after 48 hrs by Annexin V-FITC/propidium iodide double staining-based flow cytometry (reference value: 86.4%); assay type: functional; details: HepG2, 48 h, read-out: Activity
[7] = tested on: HepG2; experiment: Antiproliferative activity against human HepG2 cells at 50 uM after 48 hrs by MTT assay realtive to control; assay type: functional; outline: as §1
[8] = target: T1, Epidermal growth factor receptor; details: HEK293, at 0.01 µM
[9] = tested on: A549; experiment: Antiproliferative activity against human A549 cells at 0.1 uM after 72 hrs by MTT assay relative to control; assay type: functional; outline: as §1
[10] = tested on: HepG2; experiment: Induction of mitochondrial membrane potential loss in human HepG2 cells assessed as mitochondrial membrane potential levels at 2.5 uM after 48 hrs by rhodamine-123 dye based FACS analysis (reference value: 90.4%); assay type: functional
[11] = tested on: HepG2; experiment: Induction of apoptosis in human HepG2 cells assessed as early apoptotic cells at 2.5 uM after 48 hrs by Annexin V-FITC/propidium iodide double staining-based flow cytometry (reference value: 8.7%); assay type: functional
[12] = tested on: HepG2; experiment: Induction of apoptosis in human HepG2 cells assessed as late apoptotic cells at 10 uM after 48 hrs by Annexin V-FITC/propidium iodide double staining-based flow cytometry (reference value: 4.3%); assay type: functional
[13] = tested on: HepG2; experiment: Induction of apoptosis in human HepG2 cells assessed as chromatin condensation at 2.5 to 20 uM after 48 hrs by Hoechst 33342/propidium iodide double staining based laser scanning confocal microscopy; assay type: functional, cell-based
Outline: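 HepG2 plated at 5.0 × 10^4 cells/well in DMEM with 10% FBS, 24 h at 37 °C, then treated 48 h (2.5–20 µM). After two ice-cold PBS washes, cells were stained with Hoechst 33342/PI mixed 1:1 for 30 min at 37 °C in the dark, washed three times, and imaged by laser scanning confocal microscopy at 200×.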

[14] = tested on: SH-SY5Y; experiment: Antiproliferative activity against human SH-SY5Y cells after 72 hrs by MTT assay; assay type: functional, cell-based
[15] = tested on: HepG2; experiment: Antiproliferative activity against human HepG2 cells at 10 uM after 48 hrs by MTT assay realtive to control; assay type: functional; outline: as §1
[16] = tested on: HepG2; experiment: Antiproliferative activity against human HepG2 cells after 48 hrs by MTT assay; assay type: functional, cell-based; details: HepG2, 48 h
Outline: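 MTT read-out. Cells seeded at 2 × 10^3/well, attached 24 h at 37 °C in 5% CO2, then exposed to 0.1–100 µM for 24, 48 or 72 h. MTT for 4 h, formazan dissolved in 10% SDS/NH4Cl for 10 h, absorbance at 570 nm corrected at 650 nm. % inhibition computed against untreated and blank wells. IC50 is the mean of at least three independent experiments.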

[17] = tested on: A549; experiment: Antiproliferative activity against human A549 cells at 10 uM after 72 hrs by MTT assay relative to control; assay type: functional; outline: as §1
[18] = tested on: A549; experiment: Antiproliferative activity against human A549 cells at 0.1 uM after 24 hrs by MTT assay relative to control; assay type: functional; outline: as §1
[19] = tested on: HepG2; experiment: Cytotoxicity against human HepG2 cells at 20 uM after 48 hrs by LDH release assay (reference value: 100%); assay type: functional
Outline: (§2)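 LDH release. HepG2 cells at 1.0 × 10^5/well were incubated 24 h at 37 °C, then treated at 2.5–40 µM for 48 h. Cells lysed with 2% lysate for 1 h gave the full-release (100%) reference; medium-only cells were the low control. LDH in the supernatant was measured per kit. Triplicates, three independent repeats.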

[20] = tested on: HepG2; experiment: Induction of apoptosis in human HepG2 cells assessed as intracellular free Ca2+ levels at 10 uM after 48 hrs by FL1 channel/FACS analysis (reference value: 14.2%); assay type: functional
Outline: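 HepG2 seeded at 5.0 × 10^5 cells/mL, 24 h at 37 °C in 5% CO2, then treated 48 h (2.5–20 µM). Harvested cells were washed in ice-cold PBS and loaded with 4 µM Fluo-3/AM for 30 min. After trypsinizing, they were washed twice and resuspended in HEPES, and fluorescence was measured in the FL-1 channel by flow cytometry. Values are averages of at least three independent experiments.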

[21] = target: T1, Epidermal growth factor receptor; details: HEK293, at 0.1 µM
[22] = tested on: HepG2; experiment: Cytotoxicity against human HepG2 cells at 10 uM after 48 hrs by LDH release assay (reference value: 100%); assay type: functional; outline: as §2
[23] = tested on: HepG2; experiment: Antiproliferative activity against human HepG2 cells at 1 uM after 24 hrs by MTT assay realtive to control; assay type: functional; outline: as §1
[24] = tested on: A549; experiment: Antiproliferative activity against human A549 cells at 1 uM after 72 hrs by MTT assay relative to control; assay type: functional; outline: as §1
[25] = tested on: HepG2; experiment: Cell cycle arrest in human HepG2 assessed as accumulation at G0/G1 phase at 2.5 uM after 48 hrs by propidium iodide-staining based flow cytometry (reference value: 69.40%); assay type: functional
Outline: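 HepG2 cells at 5.0 × 10^5/well were grown 24 h, then treated at 0, 2.5, 5.0 or 10.0 µM for 48 h alongside medium-only wells. Cells fixed in 70% ice-cold ethanol for ≥24 h, treated with RNase A at 37 °C for 30 min, then stained with propidium iodide for 30 min at 4 °C in the dark. DNA content read by flow cytometry. Average of at least three experiments.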

[26] = tested on: HepG2; experiment: Induction of apoptosis in human HepG2 cells assessed as viable cells at 10 uM after 48 hrs by Annexin V-FITC/propidium iodide double staining-based flow cytometry (reference value: 86.4%); assay type: functional; details: HepG2, 48 h, read-out: Activity
[27] = tested on: A549; experiment: Antiproliferative activity against human A549 cells at 0.1 uM after 48 hrs by MTT assay relative to control; assay type: functional; outline: as §1
[28] = tested on: HepG2; experiment: Antiproliferative activity against human HepG2 cells at 0.1 uM after 48 hrs by MTT assay realtive to control; assay type: functional; outline: as §1
[29] = tested on: HepG2; experiment: Antiproliferative activity against human HepG2 cells at 0.1 uM after 24 hrs by MTT assay realtive to control; assay type: functional; outline: as §1

## COc1cc2c(Nc3ccc(C#N)cc3)ncnc2cc1OCCCN1CCC(c2ccccc2)CC1
[1]
  Activity: 101%
[2]
  Activity: 8.6%
[3]
  Activity: 101%
[4]
  IC50: 4.61 to 5.29 µM
[5]
  inhibition: 16%
[6]
  viability at 2.5 µM: 47.5%
[7]
  Activity: 108%
[8]
  inhibition: 61.8%
[9]
  Activity: 5%
[10]
  Activity: 88.3%
[11]
  Activity: 48.6%
[12]
  Activity: 0.1%
[13]
  Activity: Active
[14]
  IC50: 7.77 µM
[15]
  Activity: 55.6%
[16]
  IC50: 9.56 µM
[17]
  Activity: 34.1%
[18]
  Activity: 0.8%
[19]
  Activity: 52.94%
[20]
  Activity: 48.9%
[21]
  inhibition: 73.1%
[22]
  Activity: 69.27%
[23]
  Activity: 7.9%
[24]
  Activity: 1.5%
[25]
  Activity: 67.07%
[26]
  viability at 10 µM: 1.3%
[27]
  Activity: 1.3%
[28]
  Activity: 5.7%
[29]
  Activity: 4.4%
